The values below come from ChEMBL document CHEMBL2040833, “Metabolism-based synthesis, biologic evaluation and SARs analysis of O-methylated analogs of quercetin as thrombin inhibitors” (Eur J Med Chem, 2012).

For test [1], the target named is Thrombin (Oryctolagus cuniculus) (UniProt Q28731). Put plainly: Inhibition of thrombin in New Zealand rabbit plasma assessed as prothrombin time at 100 uM by coagulometry. In a few lines:
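40 µl PPP preincubated 3 min at 37 °C, then 40 µl thromboplastin agent plus 20 µl sample (in 80% ethanol) added; clotting read by coagulometer with commercial kit; activity expressed as INR increase.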

Test [2] has the same target. Put plainly: Inhibition of thrombin in New Zealand rabbit plasma assessed as thrombin time at 100 uM after 3 mins by coagulometry. In a few lines:
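Using citrated rabbit platelet-poor plasma, 40 µl PPP was held 3 min at 37 °C, then 40 µl thrombin solution and 20 µl sample (in 80% ethanol) were added for 3 min at 37 °C. Clotting time was measured by coagulometer with a commercial kit, and prolongation was scored.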

For test [3] the target is unchanged. Put plainly: Inhibition of thrombin in New Zealand rabbit plasma assessed as fibrinogen level at 100 uM by coagulometry. Put shortly: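 Citrated rabbit platelet-poor plasma (3000 rpm 10 min). 10 µl PPP incubated with 90 µl imidazole buffer 3 min at 37 °C, then 50 µl FIB agent and 10 µl sample (in 80% ethanol) added; fibrinogen content read on coagulometer with commercial kit; reduction in FIB content scored.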

Test [4] has the same target. The experiment in a line: Inhibition of thrombin in New Zealand rabbit plasma assessed as activated partial thromboplastin time at 100 uM after 3 mins by coagulometry. Put shortly:
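Sample in 80% ethanol; 10 µl sample and 50 µl PPP incubated with 50 µl APTT-activating agent 3 min at 37 °C, then 50 µl CaCl2 added; clotting time by coagulometer with commercial kit; prolongation scored.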

Regarding `COc1ccc(-c2oc3cc(O)cc(O)c3c(=O)c2O)cc1O`, the PT in test [1] amounted to 6.9 s. Also, the TT in test [2] stood at 16.6 s. The Activity in test [3] was 7.5 g/L. The APTT in test [4] came to 49.8 s.

Consider `COc1ccc(-c2oc3cc(O)cc(O)c3c(=O)c2O)cc1OC`, for which the PT in test [1] came to 5.8 s. Besides, the TT in test [2] was determined as 9.9 s. Also, in test [3], the Activity stood at 6.6 g/L. The APTT in test [4] was 58.7 s.

On to `COc1cc(O)c2c(=O)c(OC)c(-c3ccc(OC)c(OC)c3)oc2c1`, for which, in test [1], the PT stood at 5.4 s. Also, the TT in test [2] is 14.2 s. For the same compound, the Activity in test [3] was determined as 8.4 g/L. Further, in test [4], the APTT came out at 42.4 s.

Consider `COc1cc(O)cc2oc(-c3ccc(O)c(O)c3)c(O)c(=O)c12`, for which, in test [1], the PT was 7.6 s. Also, the TT in test [2] is 19.4 s. In addition, the Activity in test [3] came to 5 g/L. Moreover, the APTT in test [4] came out at 49.2 s.

Take `COc1cc(O)c2c(=O)c(O)c(-c3ccc(OC)c(O)c3)oc2c1`: the PT in test [1] was 7.4 s. Besides, in test [2], the TT was found to be 14.8 s. Further, the Activity in test [3] amounted to 5.9 g/L. The APTT in test [4] is 46.2 s.

On to `COc1ccc(-c2oc3cc(O)cc(OC)c3c(=O)c2O)cc1OC`, for which the PT in test [1] worked out at 5.1 s. Besides, the TT in test [2] amounted to 15.9 s. Also, the Activity in test [3] was 7.9 g/L. The APTT in test [4] amounted to 49.3 s.

With `COc1cc(OC)c2c(=O)c(O)c(-c3ccc(O)c(O)c3)oc2c1`, the PT in test [1] came to 6.9 s. In addition, in test [2], the TT was found to be 21.8 s. Moreover, the Activity in test [3] was 5.1 g/L. Further, the APTT in test [4] came out at 67.6 s.

As to `COc1cc(-c2oc3cc(O)cc(O)c3c(=O)c2O)ccc1O`, in test [1], the PT worked out at 5.3 s. In addition, the TT in test [2] is 20.5 s. Moreover, the Activity in test [3] came to 5.4 g/L. Also, in test [4], the APTT was determined as 82.3 s.

For the compound `O=c1c(O)c(-c2ccc(O)c(O)c2)oc2cc(O)cc(O)c12`, the PT in test [1] was 6.2 s. For the same compound, the TT in test [2] worked out at 19.2 s. Also, the Activity in test [3] was 5.8 g/L. Also, in test [4], the APTT amounted to 30.3 s.

As for `COc1c(-c2ccc(O)c(O)c2)oc2cc(O)cc(O)c2c1=O`, the PT in test [1] is 4.8 s. Besides, the TT in test [2] turned out to be 22.9 s. In addition, the Activity in test [3] is 4.7 g/L. The APTT in test [4] was determined as 50.2 s.

For `COc1cc(OC)c2c(=O)c(OC)c(-c3ccc(OC)c(OC)c3)oc2c1`, the PT in test [1] stood at 5.2 s. The TT in test [2] was determined as 11.6 s. Also, in test [3], the Activity is 8.9 g/L. The APTT in test [4] is 40.3 s.

For `COc1cc(O)c2c(=O)c(O)c(-c3ccc(O)c(O)c3)oc2c1`, the PT in test [1] worked out at 6.8 s. The TT in test [2] worked out at 23 s. For the same compound, the Activity in test [3] was determined as 5.4 g/L. The APTT in test [4] was determined as 72.6 s.

Consider `COc1c(-c2ccc(O)c(O)c2)oc2cc(O)cc(OC)c2c1=O`, for which, in test [1], the PT came out at 5.7 s. Besides, the TT in test [2] stood at 20 s. Further, the Activity in test [3] amounted to 5.4 g/L. For the same compound, the APTT in test [4] turned out to be 63.7 s.

Take `COc1cc(O)c2c(=O)c(OC)c(-c3ccc(OC)c(O)c3)oc2c1`: the PT in test [1] is 6 s. Besides, the TT in test [2] was found to be 14.9 s. In addition, the Activity in test [3] was 5.3 g/L. Further, in test [4], the APTT is 61.7 s.

On to `COc1cc(O)c2c(=O)c(OC)c(-c3ccc(O)c(O)c3)oc2c1`, for which the PT in test [1] was 7.3 s. The TT in test [2] came out at 22.5 s. Further, in test [3], the Activity came out at 7.3 g/L. Moreover, the APTT in test [4] came to 54.7 s.

Take `COc1cc(-c2oc3cc(O)cc(OC)c3c(=O)c2O)ccc1O`: the PT in test [1] was 5.8 s. The TT in test [2] was determined as 22.3 s. For the same compound, the Activity in test [3] was 6.2 g/L. In test [4], the APTT worked out at 57.6 s.
